24 compounds from PubChem BioAssay AID504382 (The Scripps Research Institute Molecular Screening Center, 2011) can be followed below.

The campaign covered roughly 2,500 compounds. About 460 (18%) were called active.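 How the source made its calls: active means mean activation above a cutoff of low control average plus 3 SD from the earlier screen (cut at about 12% in these data); inactive means the rest.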 These entries were drawn from the full list.

The nature of this test: IANBD-channel fluorescence artefacts in buffer – biochemical, artefact control for cardiac RTF calcium sensitizer project, confirmation (AID 504382). The conditions noted are these: IANBD fluorescence interference counterscreen, EC20 Ca2+, at 7.2 µM, hits give high values, scaled: EC20 calcium 0, EC100 calcium 100. In short, it runs like this: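 Medium: MOPS buffer, 190 mM, with KCl, MgCl2, EGTA, NTA, DTT, pH 7.20; Dosing: one dose of 7.2 µM, 0.7% DMSO; Probe or stimulus: calcium at EC20 level, 0.472 mM final; Incubation: 15 min, 25 °C; Evaluation: compound fluorescence interference relative to control well signal range; Signal: fluorescence, 480/540 nm.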
Background: Counterscreens check selectivity or assay interference.
For `O=C(Cn1c(=O)c(=O)n(Cc2ccccc2)c2ccc(Cl)cc21)Nc1ccc(F)cc1F`, the fluorescence artifact activation is 0.95% (inactive).

In the case of `c1ccc(Nc2nc3ccccc3n3cnnc23)cc1`, the fluorescence artifact activation was 0.03% (inactive). The result for `C=CCNc1nc2c(c(=O)[nH]c(=O)n2C)n1CCCc1ccccc1` reads -0.06% (inactive); that for `COc1cc(/C=C(/C#N)C(=O)NCCCc2ccccc2)ccc1OCC(=O)O`, 0.24% (inactive).

Turning to `COC(=O)CCC(=O)OC1(C)C(=O)C=C2C=C(C3CC3)N(c3cccc(C#N)c3)C=C2C1=O` (centres undefined), the fluorescence artifact activation was -0.02% (inactive). With `CN(C)c1ccc(/C=C2\Oc3ccc(C#Cc4cccc(N)c4)cc3C2=O)cc1` the figure was 0.09% (inactive); with `CN1/C(=C\C(=O)c2ccco2)C(C)(C)c2ccccc21`, -0.02% (inactive); with `Cc1cccc(NC(=O)Cn2cnc3ccc(S(=O)(=O)N4CCC(C)CC4)cc3c2=O)n1`, 3.57% (inactive). With `O=C(NCc1ccco1)C1Cc2ccccc2CN1C(=O)c1ccco1` (centres undefined) the figure was 1040% (active).

In the case of `N#Cc1ccc(S(=O)(=O)NC2CCCCNC2=O)cc1` (centres undefined), the fluorescence artifact activation was 26.9% (active). The result for `CCN(C(=O)CN1CCCc2cc(C)ccc21)c1c(N)n(Cc2ccccc2)c(=O)[nH]c1=O` reads 0.2% (inactive).

With `Cc1cc(NS(C)(=O)=O)c(=O)n(Cc2cccc(F)c2)c1`, the fluorescence artifact activation was 0.35% (inactive). The result for `CC(C)OC(=O)CC(=O)CSc1nc(-c2ccc(F)cc2)cc(-c2ccccc2)c1C#N` reads 17.5% (active); that for `C=C(C)c1cccc(C(C)(C)NC(=O)Nc2cccnc2)c1`, 5% (inactive); that for `O=C(CSc1nnc(COc2ccccc2)o1)N1CCN(c2ccccc2)CC1`, 12% (active).

As for `CCOc1cccc(NC(=O)/C(C#N)=C\c2cn(CC(=O)O)c3ccccc23)c1`, the fluorescence artifact activation was 0.19% (inactive). The result for `C#Cc1ccc([C@@H]2C=C(C(=O)OCC=C)O[C@H](OCCCCO)C2)cc1` reads 0.21% (inactive); that for `Cc1ccccc1N=Cc1cc2c(cc1O)OC(N)=C(C#N)C2c1ccccc1` (centres undefined), 0.04% (inactive); that for `COc1ccc(C(=O)Nn2cnc3scc(-c4cccs4)c3c2=O)c(O)c1`, 7.33% (inactive). With `CC(C)(C)c1ccc(-c2n[nH]c(=S)n2CC2CCCO2)cc1` (centres undefined) the figure was 34.7% (active); with `COc1ccc(OC)c(-n2nnnc2SCC(=O)NCCc2ccccc2)c1`, 3.03% (inactive); with `N#CC12COC3(CCCCC3C1(C#N)C#N)OC2=N` (centres undefined), 0.14% (inactive). Consider `Cc1cc2nc3c(=O)[nH]c(=S)[nH]c3nc2cc1NC(=O)C(F)(F)F`, for which the fluorescence artifact activation is 5.96% (inactive). With `COC(C(=O)Nc1c(F)cccc1F)c1ccccc1` (centres undefined) the figure was 0.18% (inactive).
